From ChEMBL document CHEMBL3091366, “New 5-Aryl-1H-imidazoles display in vitro antitumor activity against apoptosis-resistant cancer models, including melanomas, through mitochondrial targeting” (J Med Chem, 2013)

Tests used:
SK-MEL-28 = assay: Cytotoxicity against apoptotic-resistant human SK-MEL-28 cells assessed as growth inhibition after 72 hrs by MTT-based colorimetric assay; type: functional, cell-based; settings: Homo sapiens, SK-MEL-28, 72 h
In short: (§1)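 MTT colorimetric assay, 72 h exposure to the fumarate salt. Read-out is reduction of MTT to formazan by living cells. IC50 is the concentration that reduces the whole cell population by 50%. Six replicates per condition. Where compounds were not tested on every line, apoptosis-sensitive lines were PC3, MCF-7, LoVo and B16F10, and apoptosis-resistant lines were U373, T98G, A549 and SK-MEL-28.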

MCF7 = assay: Cytotoxicity against apoptotic-sensitive human MCF7 cells assessed as growth inhibition after 72 hrs by MTT-based colorimetric assay; type: functional, cell-based; settings: Homo sapiens, MCF7, 72 h; in short: as §1
LoVo = assay: Cytotoxicity against apoptotic-sensitive human LoVo cells assessed as growth inhibition after 72 hrs by MTT-based colorimetric assay; type: functional, cell-based; settings: Homo sapiens, LoVo, 72 h; in short: as §1
T98G = assay: Cytotoxicity against apoptotic-resistant human T98G cells assessed as growth inhibition after 72 hrs by MTT-based colorimetric assay; type: functional, cell-based; settings: Homo sapiens, T98G, 72 h; in short: as §1
[1] = Cytotoxicity against apoptotic-resistant human U373 cells assessed as growth inhibition after 72 hrs by MTT-based colorimetric assay; type: functional, cell-based, U-373MG ATCC; settings: Homo sapiens, U373 MG, 72 h; in short: as §1
PC-3 = assay: Cytotoxicity against apoptotic-sensitive human PC3 cells assessed as growth inhibition after 72 hrs by MTT-based colorimetric assay; type: functional, cell-based; settings: Homo sapiens, PC-3, 72 h; in short: as §1
A549 = assay: Cytotoxicity against apoptotic-resistant human A549 cells assessed as growth inhibition after 72 hrs by MTT-based colorimetric assay; type: functional, cell-based; settings: Homo sapiens, A549, 72 h; in short: as §1
B16-F10 = assay: Cytotoxicity against apoptotic-sensitive mouse B16F10 cells assessed as growth inhibition after 72 hrs by MTT-based colorimetric assay; type: functional, cell-based; settings: B16-F10, 72 h; in short: as §1

Row | SMILES | IC50 (SK-MEL-28) | IC50 (MCF7) | IC50 (LoVo) | IC50 (T98G) | IC50 [1] | IC50 (PC-3) | IC50 (A549) | IC50 (B16-F10)
1 | COc1ccccc1-c1cnc(OC)n1C | > 100 µM | > 100 µM | 73 µM | > 100 µM | > 100 µM | > 100 µM | > 100 µM | 
2 | C=CCCCCOc1ncc(-c2cc(C(C)C)ccc2OC)n1C | 3 µM | 18 µM | 3 µM | 6 µM |  | 9 µM | 4 µM | 7 µM
3 | COc1ccccc1-c1cnc(OCCCc2ccccc2)n1C | 4 µM | 3 µM | 3 µM | 3 µM |  | 27 µM | 3 µM | 7 µM
4 | C=CCCCCOc1nc(-c2ccccc2OC)cn1C | > 100 µM | 77 µM | 81 µM | > 100 µM |  | 86 µM | 91 µM | 69 µM
5 | Cc1ccc2c(c1)-c1cnc(n1C)OCCCCCCCCO2 | 55 µM | 34 µM | 34 µM | 63 µM | 57 µM | 36 µM | 41 µM | 
6 | Cn1c(-c2ccccc2O)cnc1S(=O)(=O)c1ccccc1 | > 100 µM | > 100 µM | 56 µM | > 100 µM | > 100 µM | > 100 µM | > 100 µM | 
7 | Cn1c2cnc1OCCCCCCCCOc1cc(F)ccc1-2 | 58 µM | 35 µM | 32 µM | 69 µM | 70 µM | 46 µM | 43 µM | 
8 | CCCCCCOc1ncc(-c2ccccc2OC)n1C | 43 µM | 27 µM | 27 µM | 58 µM |  | 33 µM | 37 µM | 38 µM
9 | COc1ccc2c(c1)-c1cnc(n1C)OCCCCCCCCO2 | 57 µM | 32 µM | 34 µM | 68 µM | 63 µM | 40 µM | 40 µM | 
10 | C=CCCCCOc1ncc(-c2ccc(Cl)cc2OC)n1C | 50 µM | 37 µM | 35 µM | 67 µM |  | 36 µM | 47 µM | 43 µM
11 | Cn1c2cnc1OCCCCCCCCCCOc1cc3ccccc3cc1-2 | 33 µM | 24 µM | 28 µM | 22 µM | 29 µM | 25 µM | 20 µM | 
12 | Cn1c2cnc1OCCCCCCCCOc1ccc(F)cc1-2 | 72 µM | 52 µM | 43 µM | 77 µM | 73 µM | 52 µM | 58 µM | 
13 | C#CCCCCOc1ncc(-c2ccccc2OC)n1C | 38 µM | 10 µM | 11 µM | 35 µM |  | 21 µM | 22 µM | 34 µM
14 | C=CCCCCOc1ccccc1-c1cnc(S(=O)(=O)c2ccccc2)n1C | 38 µM | 25 µM | 27 µM | 71 µM | 63 µM | 33 µM | 38 µM | 
15 | C=CCCCCOc1ccccc1-c1cnc(OC)n1C | 85 µM | 98 µM | 47 µM | > 100 µM | > 100 µM | 86 µM | 80 µM | 
16 | C=CCCCCOc1ccccc1-c1cnc(OCCCC=C)n1C | 19 µM | 7 µM | 4 µM | 3 µM | 5 µM | 28 µM | 3 µM | 
17 | COc1ccc(C)cc1-c1cnc(OCCCCc2ccccc2)n1C | 42 µM | 28 µM | 27 µM | 44 µM |  | 43 µM | 40 µM | 34 µM
18 | C=CCCCCOc1ccccc1-c1cnc(OCCOCC=C)n1C | 59 µM | 32 µM | 26 µM | 65 µM | 60 µM | 36 µM | 34 µM | 
19 | C=CCCCCOc1ncc(-c2cc(F)c(F)cc2OC)n1C | 40 µM | 32 µM | 36 µM | 53 µM |  | 40 µM | 43 µM | 43 µM
20 | C=CCCCCOc1ncc(-c2ccccc2OC)n1C | 13 µM | 5 µM | 4 µM | 5 µM | 9 µM | 24 µM | 5 µM | 
